Source: ChEMBL document CHEMBL1131618, “Synthesis, activity, and structure--activity relationship studies of novel cationic lipids for DNA transfer” (1998)

Columns and labels:
NIH3T3 [1] = assay: Luciferase activity in mouse fibroblasts NIH3T3 cells.; format: functional
Summary of the method: (§1)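 5×10^4 cells plated in DMEM at 37 °C, 5% CO2, and transfected after 24 h at 50/70% confluency in serum-free medium. CMV-luciferase plasmid mixed with cationic lipid in 75 mM NaCl final, four lipid:DNA ratios, added dropwise, triplicates. Serum added to 10% at 2 h, then 44 h more. Lysate supernatant read with 10 s luminometer counting. Value at optimal ratio.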

HeLa [2] = assay: Luciferase activity in human Hela cells; format: functional; summary of the method: as §1
NIH3T3 [3] = assay: Compound was tested for the impact of introduction of molecular probe as side chain entity in the linker position on expression of luciferase in transfected NIH3T3 cells (RLU = luciferase activity in relative light units (RLU)/10 s for 10E3 plated cells); format: functional, Mus musculus; summary of the method: as §1
[4] = test system: CV1 cells (Cercopithecus aethiops); assay: Compound was tested for the impact of introduction of molecular probe as side chain entity in the linker position on expression of luciferase in transfected CV1 cells (RLU = luciferase activity in relative light units (RLU)/10 s for 10E3 plated c ells)
HeLa [5] = assay: Compound was tested for the impact of introduction of a side chain entity in the linker position on expression of luciferase in transfected HeLa cells (RLU = luciferase activity in relative light units (RLU)/10 s for 10E3 plated cells); format: functional, Homo sapiens; summary of the method: as §1
NIH3T3 [6] = assay: Compound was tested for the impact of introduction of a side chain entity in the linker position on expression of luciferase in transfected NIH3T3 cells (RLU = luciferase activity in relative light units (RLU)/10 s for 10E3 plated cells); format: functional, Mus musculus; summary of the method: as §1
HeLa [7] = assay: Compound was tested for the impact of linker length on expression of luciferase in transfected HeLa cells (RLU = luciferase activity in relative light units (RLU)/10 s for 10E3 plated cells); format: functional, Homo sapiens; summary of the method: as §1
CV-1 = assay: Compound was tested for luciferase activity in Monkey CV1 Cell Lines; format: functional, Cercopithecidae
Summary of the method: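 CV1 cells (5×10^4) plated in MEM at 37 °C, 5% CO2, and transfected after 24 h at 50/70% confluency in serum-free medium. CMV-luciferase plasmid mixed with lipid in 75 mM NaCl final, four lipid:DNA ratios, triplicates. 10% serum added at 2 h, then 44 h more. Lysates counted 10 s. Value reported at optimal ratio.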

HeLa [8] = assay: Compound was tested for the impact of polyamine geometry on expression of luciferase in transfected HeLa cells (RLU = luciferase activity in relative light units (RLU)/10 s for 10E3 plated cells); format: functional, Homo sapiens; summary of the method: as §1
NIH3T3 [9] = assay: Compound tested for the impact on expression of luciferase in transfected NIH3T3 cells (RLU = luciferase activity in relative light units (RLU)/10 s for 10E3 plated cells); format: functional, Mus musculus; summary of the method: as §1
HeLa [10] = assay: Compound was tested for the impact of the length of the lipid on expression of luciferase in transfected HeLa cells (RLU = luciferase activity in relative light units (RLU)/10 s for 10E3 plated cells); format: functional, Homo sapiens; summary of the method: as §1
NIH3T3 [11] = assay: Compound was tested for the impact of the length of the lipid on expression of luciferase in transfected NIH3T3 cells (RLU = luciferase activity in relative light units (RLU)/10 s for 10E3 plated cells); format: functional, Mus musculus; summary of the method: as §1

| Structure (SMILES) | Luciferase activity (NIH3T3 [1]) | Luciferase activity (HeLa [2]) | RLU (NIH3T3 [9]) | further results |
| --- | --- | --- | --- | --- |
| CCCCCCCCCCCCCCCCCCN(CCCCCCCCCCCCCCCCCC)C(=O)[C@H](CCCCN)NC(=O)CNCCCNCCCCNCCCN | 10000000 RLU 10s-1 | 700000 RLU 10s-1 |  |  |
| CCCCCCCCCCCCCCCCCCN(CCCCCCCCCCCCCCCCCC)C(=O)C(CCCCNC(=O)CCCCC1SC[C@@H]2NC(=O)N[C@H]12)NC(=O)CNCCCNCCCCNCCCN (stereo partly drawn) |  |  |  | RLU (NIH3T3 [3]): 5400000; RLU [4]: 160000 |
| CCCCCCCCCCCCCCCCCCN(CCCCCCCCCCCCCCCCCC)C(=O)C(CCCCNC(=O)OCc1ccccc1Cl)NC(=O)CNCCCNCCCCNCCCN (stereo not drawn) | 30000000 RLU 10s-1 | 1400000 RLU 10s-1 |  | RLU (HeLa [5]): 1400000; RLU (NIH3T3 [6]): 30000000 |
| CCCCCCCCCCCCCCCCCCN(CCCCCCCCCCCCCCCCCC)C(=O)CCCCCNC(=O)CNCCCNCCCCNCCCN |  | 3500000 RLU 10s-1 |  | RLU (HeLa [7]): 3500000 |
| CCCCCCCCCCCCCCCCCCN(CCCCCCCCCCCCCCCCCC)C(=O)C(CCCCNC(=O)CCCC[C@H]1SC[C@@H]2NC(=O)N[C@@H]21)NC(=O)CNCCCNCCCCNCCCN (stereo partly drawn) | 5400000 RLU 10s-1 |  |  | Luciferase activity (CV-1): 160000 RLU 10s-1 |
| CCCCCCCCCCCCCCCCCCN(CCCCCCCCCCCCCCCCCC)C(=O)CNC(=O)CNCCN(CCN)CCN | 20000000 RLU 10s-1 | 130000 RLU 10s-1 | 20000000 | RLU (HeLa [8]): 130000 |
| CCCCCCCCCCCCCCCCCCN(CCCCCCCCCCCCCCCCCC)C(=O)CNCCCN(CCCN)CCCCN(CCCN)CCCN |  |  | 59000000 |  |
| CCCCCCCCCCCCCCCCCCN(CCCCCCCCCCCCCCCCCC)C(=O)CNCCCNCCCCNCCCN | 2000000 RLU 10s-1 | 2600000 RLU 10s-1 | 2000000 | RLU (HeLa [7]): 2600000 |
| CCCCCCCCCCCCCCCCCCN(CCCCCCCCCCCCCCCCCC)C(=O)C(CCC(=O)O)NC(=O)CNCCCNCCCCNCCCN (stereo not drawn) |  |  |  | RLU (HeLa [5]): 15000000; RLU (NIH3T3 [6]): 63000000 |
| CCCCCCCCCCCCCCCCCCN(CCCCCCCCCCCCCCCCCC)C(=O)[C@H](CCC(=O)O)NC(=O)CNCCCNCCCCNCCCN | 63000000 RLU 10s-1 | 15000000 RLU 10s-1 |  |  |
| CCCCCCCCCCCCCCCCCCN(CCCCCCCCCCCCCCCCCC)C(=O)CNC(=O)CNCCN(CCCN)CCCCN(CCCN)CCCN | 68000000 RLU 10s-1 | 580000 RLU 10s-1 |  |  |
| CCCCCCCCCCCCCCCCCCN(CCCCCCCCCCCCCCCCCC)C(=O)CNC(=O)CNCCCNCCCCNCCCN |  |  | 54000000 | RLU (NIH3T3 [3]): 26000000; RLU (HeLa [10]): 890000; RLU (HeLa [5]): 10000000; RLU (HeLa [8]): 2400000; RLU [4]: 7000; RLU (NIH3T3 [6]): 200000000; RLU (HeLa [7]): 2400000; RLU (NIH3T3 [11]): 44000000 |
| CCCCCCCCCCCCCCCCCCN(CCCCCCCCCCCCCCCCCC)C(=O)CNCCN(CCN)CCN | 1500000 RLU 10s-1 |  | 1500000 |  |
| CCCCCCCCCCCCCCCCCCN(CCCCCCCCCCCCCCCCCC)C(=O)C(N)CCCN=C(N)N (stereo not drawn) | 8700 RLU 10s-1 | 4700 RLU 10s-1 |  | RLU (HeLa [5]): 4700; RLU (NIH3T3 [6]): 8700 |
| CCCCCCCCCCCCCCCCCCN(CCCCCCCCCCCCCCCCCC)C(=O)C(CCCN=C(N)N)NC(=O)CNCCCNCCCCNCCCN (stereo in doubt; form 2) | 11000000 RLU 10s-1 | 8200000 RLU 10s-1 |  |  |
| CCCCCCCCCCCCCCCCCCN(CCCCCCCCCCCCCCCCCC)C(=O)C(CCCC/N=C(\S)Nc1ccc(-c2c3ccc(=[N+](C)C)cc-3oc3cc(N(C)C)ccc23)c(C(=O)[O-])c1)NC(=O)CNCCCNCCCCNCCCN (stereo not drawn) [CATIONIC LIPID] | 1200000 RLU 10s-1 |  |  | RLU (NIH3T3 [3]): 1200000; Luciferase activity (CV-1): 130000 RLU 10s-1; RLU [4]: 130000 |
